Test results reported in ChEMBL document CHEMBL5678813, “Optimization of a novel series of N-phenylindoline-5-sulfonamide-based acyl CoA:monoacylglycerol acyltransferase-2 inhibitors: Mitigation of CYP3A4 time-dependent inhibition and phototoxic liabilities” (Bioorg Med Chem, 2015).

Legend:
[1] = system: NIH3T3; assay: Cytotoxicity against BALB/c mouse 3T3 cells assessed as reduction in cell viability at 6.25 uM incubated for 1 hrs in absence of UV irradiation by Celltiter-Glo assay relative to control; format: toxicity, cell-based; details: nih3t3, 1 h
Method in brief: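 BALB/c 3T3 cells seeded at 2.5 × 10^3 cells/well and grown 1 day. Compound at 6.25 µM in EBSS with 1 mM HEPES, preincubated 1 h. Plate kept dark (–UV) while the paired plate was irradiated. Medium replaced, cultured 24 h more. Viability read as cellular ATP by CellTiter-Glo, % of 1% DMSO control; n = 3, mean ± SD.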

[2] = molecular target: CYP2D6 (Homo sapiens, UniProt P10635); assay: Reversible inhibition of CYP2D6 in human liver microsomes using dextromethorphan as substrate at 10 uM incubated for 10 mins by LC/MS/MS analysis relative to control; format: ADME, Microsome; details: probe dextromethorphan
Chain of CYP2D6 (P10635 whole entry, canonical isoform): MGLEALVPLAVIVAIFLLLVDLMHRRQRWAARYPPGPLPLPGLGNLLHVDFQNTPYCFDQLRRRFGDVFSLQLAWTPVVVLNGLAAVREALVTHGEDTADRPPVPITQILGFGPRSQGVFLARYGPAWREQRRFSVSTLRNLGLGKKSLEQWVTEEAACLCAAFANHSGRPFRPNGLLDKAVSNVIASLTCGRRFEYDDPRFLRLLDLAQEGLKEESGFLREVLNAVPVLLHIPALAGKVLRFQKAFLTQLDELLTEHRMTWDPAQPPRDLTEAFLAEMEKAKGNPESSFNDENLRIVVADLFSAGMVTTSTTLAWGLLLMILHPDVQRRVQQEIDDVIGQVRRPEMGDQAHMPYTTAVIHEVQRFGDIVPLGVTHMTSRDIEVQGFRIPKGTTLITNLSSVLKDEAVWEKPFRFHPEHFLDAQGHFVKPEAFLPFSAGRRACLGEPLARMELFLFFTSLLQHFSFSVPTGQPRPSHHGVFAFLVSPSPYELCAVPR
Method in brief: (§1)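 Human liver microsomes at 0.1 mg/mL incubated 10 min at 37 °C with isoform-specific substrate and 10 µM test compound. Pairs: 1A2 tacrine/1-hydroxytacrine; 2C8 paclitaxel/6α-hydroxypaclitaxel; 2C9 tolbutamide/4-hydroxytolbutamide; 2D6 dextromethorphan/dextrorphan; 3A4 midazolam/1'-hydroxymidazolam. Stopped with acetonitrile/water; metabolite measured by LC/MS/MS.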

[3] = molecular target: T1, Sterol O-acyltransferase 1 (Homo sapiens, UniProt P35610); assay: Inhibition of N-terminal FLAG-tagged full-length human ACAT1 expressed in recombinant baculovirus infected Sf21 cells using [1-14C]-oleoyl-CoA and cholesterol as substrate incubated for 40 mins by TLC analysis
T1 sequence (P35610 whole entry): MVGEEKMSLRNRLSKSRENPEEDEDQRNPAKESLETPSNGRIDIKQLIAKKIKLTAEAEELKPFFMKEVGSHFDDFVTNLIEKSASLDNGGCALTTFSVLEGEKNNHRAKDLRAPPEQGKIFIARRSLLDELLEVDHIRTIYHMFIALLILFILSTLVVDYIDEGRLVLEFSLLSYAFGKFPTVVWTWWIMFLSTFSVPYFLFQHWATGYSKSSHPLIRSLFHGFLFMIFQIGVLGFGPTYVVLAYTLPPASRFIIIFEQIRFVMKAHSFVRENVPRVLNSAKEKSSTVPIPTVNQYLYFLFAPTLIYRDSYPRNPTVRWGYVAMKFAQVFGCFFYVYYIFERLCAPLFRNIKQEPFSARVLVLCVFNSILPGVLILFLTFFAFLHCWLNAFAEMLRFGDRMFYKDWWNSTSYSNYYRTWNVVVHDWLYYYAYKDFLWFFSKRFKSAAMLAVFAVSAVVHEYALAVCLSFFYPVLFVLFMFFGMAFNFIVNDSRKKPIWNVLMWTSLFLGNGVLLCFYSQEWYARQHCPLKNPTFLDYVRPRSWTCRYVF
Method in brief: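 Sf-21 insect cell membranes from baculovirus infection, prepared in pH 7.4 phosphate/sucrose/KCl buffer. Enzyme at 30 µg/mL reacted with 5 µM [1-14C]-oleoyl-CoA and 100 µM cholesterol for 40 min at 32 °C. Lipids extracted by modified Bligh & Dyer, separated on silica TLC (hexane/ethyl ether/acetic acid), and radioactivity imaged.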

[4] = Volume of distribution at steady state in mouse at 0.1 mg/kg, iv administered as cassette dose by LC/MS/MS analysis; format: ADME, organism-based; details: in vivo, read-out: Vdss
Method in brief: (§2)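 Non-fasted mice dosed by cassette, iv 0.1 mg/kg or po 1 mg/kg suspended in 0.5% methylcellulose aqueous solution; plasma obtained from blood by centrifugation, deproteinized with acetonitrile, and compound concentrations measured by LC/MS/MS.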

[5] = molecular target: T2, CYP2C8 (Homo sapiens, UniProt P10632); assay: Reversible inhibition of CYP2C8 in human liver microsomes using paclitaxel as substrate at 10 uM incubated for 10 mins by LC/MS/MS analysis relative to control; format: ADME, Microsome; details: probe paclitaxel; method in brief: as §1
T2 sequence (P10632 whole entry): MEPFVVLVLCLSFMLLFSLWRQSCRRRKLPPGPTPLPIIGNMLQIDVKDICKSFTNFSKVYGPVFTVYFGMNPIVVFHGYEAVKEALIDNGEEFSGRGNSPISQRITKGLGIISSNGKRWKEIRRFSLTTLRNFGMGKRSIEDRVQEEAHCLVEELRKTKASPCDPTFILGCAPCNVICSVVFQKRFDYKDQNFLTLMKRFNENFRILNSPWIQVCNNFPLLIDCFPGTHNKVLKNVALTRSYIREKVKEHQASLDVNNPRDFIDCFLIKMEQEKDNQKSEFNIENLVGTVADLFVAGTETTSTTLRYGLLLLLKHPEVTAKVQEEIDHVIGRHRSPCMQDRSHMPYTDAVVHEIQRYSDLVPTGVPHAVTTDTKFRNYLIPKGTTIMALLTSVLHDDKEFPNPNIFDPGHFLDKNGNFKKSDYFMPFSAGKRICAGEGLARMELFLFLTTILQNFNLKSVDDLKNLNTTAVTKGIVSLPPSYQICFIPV

[6] = 1-Octanol/aqueous buffer partition coefficient, logD of the compound at pH 7.4 by HPLC analysis; format: physicochemical
[7] = molecular target: CYP2C9 (Homo sapiens, UniProt P11712); assay: Reversible inhibition of CYP2C9 in human liver microsomes using tolbutamide as substrate at 10 uM incubated for 10 mins by LC/MS/MS analysis relative to control; format: ADME, Microsome; details: probe tolbutamide; method in brief: as §1
Chain of CYP2C9 (P11712 whole entry): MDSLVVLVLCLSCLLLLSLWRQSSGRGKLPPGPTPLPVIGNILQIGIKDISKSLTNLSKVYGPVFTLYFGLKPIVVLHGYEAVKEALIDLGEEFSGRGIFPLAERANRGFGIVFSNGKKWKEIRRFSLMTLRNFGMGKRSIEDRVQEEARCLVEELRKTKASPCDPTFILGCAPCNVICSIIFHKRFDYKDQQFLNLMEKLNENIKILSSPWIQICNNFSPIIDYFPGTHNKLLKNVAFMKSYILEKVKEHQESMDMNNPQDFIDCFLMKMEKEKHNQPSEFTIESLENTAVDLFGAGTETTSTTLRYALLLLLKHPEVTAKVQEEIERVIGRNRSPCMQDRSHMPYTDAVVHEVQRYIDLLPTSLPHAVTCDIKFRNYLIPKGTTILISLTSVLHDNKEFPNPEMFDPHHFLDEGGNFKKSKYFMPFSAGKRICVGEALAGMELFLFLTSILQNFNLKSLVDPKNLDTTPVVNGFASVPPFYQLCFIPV

[8] = Total clearance in mouse at 0.1 mg/kg, iv administered as cassette dose by LC/MS/MS analysis; format: ADME, organism-based; details: in vivo; method in brief: as §2
[9] = molecular target: CYP3A4 (Homo sapiens, UniProt P08684); assay: Reversible inhibition of CYP3A4 in human liver microsomes using midazolam as substrate at 10 uM incubated for 10 mins by LC/MS/MS analysis relative to control; format: ADME, Microsome; details: probe midazolam; method in brief: as §1
Chain of CYP3A4 (P08684 whole entry): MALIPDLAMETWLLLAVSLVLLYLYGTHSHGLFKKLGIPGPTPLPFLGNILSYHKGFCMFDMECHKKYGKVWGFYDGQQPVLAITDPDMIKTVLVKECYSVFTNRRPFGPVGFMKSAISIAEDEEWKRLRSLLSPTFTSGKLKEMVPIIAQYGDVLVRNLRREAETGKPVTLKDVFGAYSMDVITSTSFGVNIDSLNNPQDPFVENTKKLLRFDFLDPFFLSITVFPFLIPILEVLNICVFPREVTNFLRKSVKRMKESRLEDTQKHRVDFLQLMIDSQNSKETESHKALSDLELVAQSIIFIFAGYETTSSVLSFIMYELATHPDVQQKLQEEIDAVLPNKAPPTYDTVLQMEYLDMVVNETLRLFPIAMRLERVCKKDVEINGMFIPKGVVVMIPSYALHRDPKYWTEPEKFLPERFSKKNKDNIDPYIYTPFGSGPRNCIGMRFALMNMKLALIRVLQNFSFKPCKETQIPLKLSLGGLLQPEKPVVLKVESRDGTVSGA

[10] = system: Mus musculus; assay: In vivo inhibition of MGAT2 in olive oil-induced C57BL/6J mouse model of hypertriglyceridemia assessed as reduction in plasma chylomicron triglyceride level preadministered orally with compound for 6 hrs followed by Pluronic F127 addition for 30 mins and further treated with olive oil for 4 hrs by automatic analyzer; format: functional; details: dose 0.3-3 mg/kg, route po, time 10.5 hrs
Method in brief: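 Male C57BL/6J mice (20–25 g) fasted overnight and dosed orally at 0.3, 1 or 3 mg/kg. Olive oil (8 mL/kg po) or water given 6 h later, with Pluronic F127 500 mg/kg i.p. 30 min before oil. Tail-vein plasma taken at 0, 2 and 4 h and TG measured by automatic analyzer. CM/TG = oil-group TG minus water-group TG; AUC over 4 h; n = 5, mean ± SD; Williams' test vs vehicle.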

[11] = MRT in mouse at 1 mg/kg, po administered as cassette dose by LC/MS/MS analysis; format: ADME, organism-based; details: in vivo; method in brief: as §2

Structure (SMILES): Cn1nc(C(F)(F)F)cc1-c1cnc(N2CCc3cc(S(=O)(=O)Nc4c(F)cc(Cl)cc4F)cc(N4CCCC4=O)c32)nc1 [TP-020]
- Activity [1]: 99%
- inhibition at 10 min, 10 µM [2]: < 10%
- IC50 [3]: > 10 µM
- Vd [4]: 0.539 L/kg
- inhibition at 10 min, 10 µM [5]: 32%
- logD [6]: 2.8
- inhibition at 10 min, 10 µM [7]: 17%
- clearance [8]: 3.42 mL/min/kg
- inhibition at 10 min, 10 µM [9]: < 10%
- inhibition [10]: Dose-Dependent Effect
- MRT [11]: 3.3 h
